Measured values as given in ChEMBL document CHEMBL1140890, “Ivermectin-derived leishmanicidal compounds” (Bioorg Med Chem, 2009).

How the values were obtained:
[1] = Selectivity index, ratio of IC50 for mouse peritoneal macrophages to IC50 for Leishmania amazonensis Josefa amastigotes
Outline: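 Macrophage LDH-release IC50 divided by intracellular amastigote IC50.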

Leishmania amazonensis [2] = assay: Antileishmanial activity against GFP-tagged Leishmania amazonensis Josefa promastigotes after 72 hrs by fluorimetric assay; type: functional, organism-based
Outline: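 GFP-transfected promastigotes (kept in DMEM + 10% HIFCS at 27 °C, periodically re-isolated from infected mice) seeded at 5 × 10⁵ cells/ml in DMEM, 5% HIFCS, 0.5% DMSO. Exposed to 0, 10, 30, 90 µM for 72 h at 27 °C. Fluorescence read at […] / 538 nm emission; IC50 from means of triplicates.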

Leishmania amazonensis [3] = assay: Antileishmanial activity against GFP-tagged Leishmania amazonensis Josefa amastigotes infected in mouse peritoneal macrophages after 72 hrs by fluorimetric assay; type: functional, organism-based
Outline: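 Mouse peritoneal macrophages at 2 × 10⁶ cells/well, allowed to adhere, then infected 4 h at 37 °C with 10⁷ GFP-transfected fluorescent promastigotes. Free parasites washed off; cultured a further 72 h with compound at 0, 10, 30, 90 µM in 0.5% DMSO. Fluorescence read as for promastigotes. Maximum and minimum inhibition set by uninfected and untreated infected cells; means of triplicates.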

[4] = Cytotoxicity against mouse peritoneal macrophages assessed as LDH release after 48 hrs; type: cell-based, Macrophage
Outline: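 Mouse peritoneal macrophages at 2 × 10⁶ cells/well, 48 h at 37 °C in DMEM + 5% HIFCS with compound at 0, 10, 30, 90 µM in 0.5% DMSO. LDH released into medium measured by kit. Maximum and minimum release set by 2% Triton X-100 and 0.5% DMSO; means of triplicates.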

[5] = Leishmania amazonensis, Josefa, 72 h

## D-glutonic acid, 2,4:2',4'-O-[oxybis-(oxidostibylidyne)]bis-, trisodium salt, nonahydrate
[1]
  Ratio IC50: > 5

## C[C@@H]1[C@H](O)[C@@H](C)/C=C/C=C/C=C/C=C/C=C/C=C/C=C/[C@H](O[C@@H]2O[C@H](C)[C@@H](O)[C@H](N)[C@@H]2O)C[C@@H]2O[C@](O)(C[C@@H](O)C[C@@H](O)[C@H](O)CC[C@@H](O)C[C@@H](O)CC(=O)O[C@H]1C)C[C@H](O)[C@H]2C(=O)O [AMPHOTERICIN B]
Leishmania amazonensis [2]; [5]
  IC50: 4.4 µM

## CCOC(=O)C1=C[C@H](C)[C@@H](O)[C@H]2OC/C(=C\CO)[C@@]12O
Leishmania amazonensis [2]; [5]
  IC50: > 90 µM
Leishmania amazonensis [3]; [5]
  IC50: 13.8 µM
[4]; Mus musculus, Macrophage, 48 h
  IC50: > 90 µM
[1]
  Ratio IC50: >6.5

## IVERMECTIN [listing 1 of 2 here]
[1]
  Ratio IC50: 14.5

## CO[C@H]1C[C@H](O[C@H]2[C@H](C)O[C@@H](O[C@H](C(C)O)[C@@H](C)CO)C[C@@H]2OC)O[C@@H](C)[C@@H]1O (some centres undefined)
Leishmania amazonensis [2]; [5]
  IC50: > 90 µM
Leishmania amazonensis [3]; [5]
  IC50: > 90 µM
[4]; Mus musculus, Macrophage, 48 h
  IC50: 86.2 µM
[1]
  Ratio IC50: <1

## CCOC(=O)C1=C[C@H](C)[C@@H](O)[C@H]2OC/C(=C\C=C\[C@H](C)[C@H](O[C@H]3C[C@H](OC)[C@@H](O[C@H]4C[C@H](OC)[C@@H](O)[C@H](C)O4)[C@H](C)O3)/C(C)=C/C[C@@H]3C[C@H](O)C[C@]4(CC[C@H](C)[C@@H]([C@@H](C)CC)O4)O3)[C@@]12O
Leishmania amazonensis [2]; [5]
  IC50: 2.8 µM
Leishmania amazonensis [3]; [5]
  IC50: 4.6 µM
[4]; Mus musculus, Macrophage, 48 h
  IC50: 27.1 µM
[1]
  Ratio IC50: 5.8

## CC[C@H](C)[C@H]1O[C@]2(CC[C@@H]1C)C[C@@H]1C[C@@H](C/C=C(\C)[C@@H](O[C@H]3C[C@H](OC)[C@@H](O)[C@H](C)O3)[C@@H](C)/C=C/C=C3\CO[C@@H]4[C@H](O)C(C)=C[C@@H](C(=O)O1)[C@]34O)O2
Leishmania amazonensis [2]; [5]
  IC50: 7.7 µM
Leishmania amazonensis [3]; [5]
  IC50: 29.7 µM
[4]; Mus musculus, Macrophage, 48 h
  IC50: > 90 µM
[1]
  Ratio IC50: >3

## CC[C@H](C)[C@H]1O[C@]2(CC[C@@H]1C)C[C@@H](O)C[C@@H](C/C=C(\C)[C@@H](O)[C@@H](C)CO)O2 [NORTHERN AGLYCONE]
Leishmania amazonensis [2]; [5]
  IC50: > 90 µM
Leishmania amazonensis [3]; [5]
  IC50: 30.5 µM
[4]; Mus musculus, Macrophage, 48 h
  IC50: > 90 µM
[1]
  Ratio IC50: >3

## CC[C@H](C)[C@H]1O[C@]2(CC[C@@H]1C)C[C@@H](O)C[C@@H](C/C=C(\C)[C@@H](O[C@H]1C[C@H](OC)[C@@H](O[C@H]3C[C@H](OC)[C@@H](O)[C@H](C)O3)[C@H](C)O1)[C@@H](C)CO)O2
Leishmania amazonensis [2]; [5]
  IC50: 17.1 µM
Leishmania amazonensis [3]; [5]
  IC50: 13.2 µM
[4]; Mus musculus, Macrophage, 48 h
  IC50: 55 µM
[1]
  Ratio IC50: 4.2

## CC[C@H](C)[C@H]1O[C@]2(CC[C@@H]1C)C[C@@H](O)C[C@@H](CCO)O2 [SPIRODIOL]
Leishmania amazonensis [2]; [5]
  IC50: > 90 µM
Leishmania amazonensis [3]; [5]
  IC50: 54.5 µM
[4]; Mus musculus, Macrophage, 48 h
  IC50: > 90 µM
[1]
  Ratio IC50: >1.7

## CC[C@H](C)[C@H]1O[C@]2(CC[C@@H]1C)C[C@@H]1C[C@@H](C/C=C(\C)[C@@H](O)[C@@H](C)/C=C/C=C3\CO[C@@H]4[C@H](O)C(C)=C[C@@H](C(=O)O1)[C@]34O)O2 [IVM AGLYCONE]
Leishmania amazonensis [2]; [5]
  IC50: 8.3 µM
Leishmania amazonensis [3]; [5]
  IC50: 32 µM
[4]; Mus musculus, Macrophage, 48 h
  IC50: > 90 µM
[1]
  Ratio IC50: >2.8

## CCOC(=O)[C@@H]1C=C(C)[C@@H](O)[C@H]2OC/C(=C\C=C\[C@H](C)[C@H](O[C@H]3C[C@H](OC)[C@@H](O[C@H]4C[C@H](OC)[C@@H](O)[C@H](C)O4)[C@H](C)O3)/C(C)=C/C[C@@H]3C[C@H](O)C[C@]4(CC[C@H](C)[C@@H]([C@@H](C)CC)O4)O3)[C@]21O
Leishmania amazonensis [2]; [5]
  IC50: 10.7 µM
Leishmania amazonensis [3]; [5]
  IC50: 6.5 µM
[4]; Mus musculus, Macrophage, 48 h
  IC50: 42.9 µM
[1]
  Ratio IC50: 6.6

## CCOC(=O)[C@@H]1C=C(C)[C@@H](O)[C@H]2OC/C(=C\CO)[C@]21O [SOUTHERN DIOL]
Leishmania amazonensis [2]; [5]
  IC50: > 90 µM
Leishmania amazonensis [3]; [5]
  IC50: 38.6 µM
[4]; Mus musculus, Macrophage, 48 h
  IC50: > 90 µM
[1]
  Ratio IC50: >2.3

## IVERMECTIN [listing 2 of 2 here]
Leishmania amazonensis [2]
  IC50: 7 µM
Leishmania amazonensis [3]
  IC50: 5 µM
[4]; macrophage
  IC50: 72.4 µM

## CC[C@H](C)[C@H]1O[C@]2(CC[C@@H]1C)C[C@@H](O)C[C@@H](C/C=C(\C)[C@@H](O[C@H]1C[C@H](OC)[C@@H](O)[C@H](C)O1)[C@@H](C)CO)O2 [NORTHERN MONOSACCHARIDE]
Leishmania amazonensis [2]; [5]
  IC50: 65.7 µM
Leishmania amazonensis [3]; [5]
  IC50: 41.5 µM
[4]; Mus musculus, Macrophage, 48 h
  IC50: 32.1 µM
[1]
  Ratio IC50: 0.8

## CC[C@H](C)[C@H]1O[C@]2(CC[C@@H]1C)C[C@@H]1C[C@@H](C/C=C(\C)[C@@H](O[C@H]3C[C@H](OC)[C@@H](O[C@H]4C[C@H](OC)[C@@H](O)[C@H](C)O4)[C@H](C)O3)[C@@H](C)/C=C/C=C3\CO[C@@H]4[C@H](O)[C@@H](C)C=C(C(=O)O1)[C@]34O)O2
Leishmania amazonensis [2]; [5]
  IC50: 13.8 µM
Leishmania amazonensis [3]; [5]
  IC50: 3.6 µM
[4]; Mus musculus, Macrophage, 48 h
  IC50: 65.5 µM
[1]
  Ratio IC50: 18.2
